# CSN inh – inhibitors of CSN-mediated cullin deneddylation, primary screen, biochemical, fluorescence polarization, uHTS. COP9 signalosome complex subunit 5 (Homo sapiens), Q92905. inhibition, % at 12.5 µM. hit rate 0.38% among 360,000. Purified CSN, SCF-Nedd8-OG deneddylation;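 active = pattern-corrected inhibition above about 35%, with an unprinted fluorescence ratio check between 0.5 and 1.5, limit read from the data, passing the limit was not always enough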;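 also: 0% = enzyme with substrate and 100% = substrate without enzyme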
# Target sequence (Q92905 whole entry, looked up, one chain of several): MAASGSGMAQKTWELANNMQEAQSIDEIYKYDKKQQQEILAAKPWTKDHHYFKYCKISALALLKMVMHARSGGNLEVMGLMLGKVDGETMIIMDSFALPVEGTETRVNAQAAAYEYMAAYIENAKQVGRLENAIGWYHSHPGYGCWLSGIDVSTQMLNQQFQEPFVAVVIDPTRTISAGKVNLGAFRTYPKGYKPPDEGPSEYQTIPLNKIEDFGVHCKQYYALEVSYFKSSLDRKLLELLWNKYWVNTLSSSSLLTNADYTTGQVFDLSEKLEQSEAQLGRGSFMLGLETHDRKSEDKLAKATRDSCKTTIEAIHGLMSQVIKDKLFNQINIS
#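 Assay system: HEK293T-derived human Csn5 enzyme; quantity: 0.24 nM enzyme; medium: Tris/NaCl/DTT buffer, pH 7.5; also added: substrate SCFSkp2-Nedd8OG, 10 nM; doses: 12.5 µM compound; schedule: 90 min reaction at room temperature; signal: FP; read-out: % inhibition of substrate cleavage by Csn5; benchmarks: substrate-only high control, full reaction low control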
# DNMT1 block – human DNMT1 methyltransferase inhibitors, primary screen, biochemical, molecular beacon, fluorescence, HinP1I cleavage, uHTS. DNA (cytosine-5)-methyltransferase 1 (Homo sapiens), P26358. inhibition (reported as % activation of signal), % at 10 µM. hit rate 0.83% among 360,000
# Scp1 inh – Scp-1 phosphatase inhibitors, primary screen, biochemical, colorimetric, uHTS. Carboxy-terminal domain RNA polymerase II polypeptide A small phosphatase 1 (Homo …. Recombinant Scp1, phosphopeptide, malachite green phosphate absorbance. inhibition, % at 20 µM. hit rate 0.88% among 340,000. AID 493091, 2011;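 active = inhibition above about 50% at 20 µM, limit read from the data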;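 also: plate controls were DMSO wells with enzyme for no effect and wells lacking enzyme for full effect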
# Target sequence (Q9GZU7 76-261 limits assumed): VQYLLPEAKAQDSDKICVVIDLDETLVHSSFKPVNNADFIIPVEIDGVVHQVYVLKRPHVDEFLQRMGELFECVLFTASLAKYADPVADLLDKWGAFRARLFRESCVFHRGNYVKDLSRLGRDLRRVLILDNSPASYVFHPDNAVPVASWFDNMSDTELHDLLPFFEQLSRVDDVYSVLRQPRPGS
#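 Assay system: SCP-1 catalytic fragment, aa 76-261 | Buffer or medium: Tris acetate buffer pH 5.5 with MgCl2 and Tween-20 | Compound: One concentration, 20 µM, with 1.0% DMSO | Also added: Phospho 17-mer peptide substrate | Signal: Absorbance at 630 nm | Incubation: 45 min enzyme reaction at room temperature | Measure: % inhibition of SCP-1 phosphate liberation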
# STEP inh – STEP phosphatase inhibitors, primary screen, biochemical, fluorescence intensity, uHTS. recombinant STEP, OMFP fluorogenic substrate. AID 588621, 2011. hit rate 0.25% among 360,000. inhibition, % at 20 µM. Tyrosine-protein phosphatase non-receptor type 5 (Homo sapiens), P54829;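 active = inhibition at 20 µM, scaled per plate between control wells, above about 37%, limit read from the data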;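 also: 0% = DMSO with enzyme and substrate and 100% = substrate only without enzyme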
#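 medium = Bis-Tris buffer pH 6.0, 2.5 mM DTT, 0.005% Tween 20 | test system = STEP (striatal-enriched tyrosine phosphatase) enzyme, cell-free | measure = normalized % inhibition | compound dosing = 20 µM, 1% DMSO | also added = 25 µM OMFP | schedule = reaction 20 min, ambient temperature | measured by = fluorescence read at 480 nm ex / 540 nm em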
# SUMO1-SIM PPI – modulators of SUMO1 protein-protein interactions, primary screen, biochemical, uHTS. hit rate 0.33% among 360,000. SUMO1 binding to a labelled peptide, TR-FRET, 1 h. Small ubiquitin-related modifier 1 (Homo sapiens), P63165. inhibition, % at 20 µM; in the data active = inhibition above about 37%
# Target sequence (P63165 whole entry, looked up): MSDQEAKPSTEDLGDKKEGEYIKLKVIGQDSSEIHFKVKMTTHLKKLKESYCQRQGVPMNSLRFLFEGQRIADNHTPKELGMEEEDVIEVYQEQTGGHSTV
# LMPTP block – LMPTP phosphatase inhibitors, primary screen, biochemical, fluorescence intensity, uHTS | inhibition, % at 20 µM | Low molecular weight phosphotyrosine protein phosphatase (Homo sapiens), P24666 | hit rate 0.22% among 360,000 | recombinant LMPTP-A, OMFP fluorogenic substrate;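 active = compounds that cut the enzyme signal by at least half of the control window in the single-dose screen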;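 also: plate controls were DMSO wells with enzyme plus substrate for no effect and substrate without enzyme for full effect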
#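 Buffer or medium: Bis-Tris pH 6.0, DTT, detergent; Assay system: LMPTP-A enzyme; Quantity: 0.625 nM enzyme; Detection: endpoint fluorescence intensity; Times: 50 min dark incubation at room temperature; Controls: substrate-only low control, DMSO enzyme-plus-substrate high control; Doses: single 20 µM dose; Read-out: percent inhibition versus substrate-only and uninhibited controls; Reagent: 400 µM OMFP.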
# Scp1 confirm – Scp-1 phosphatase inhibitors, retest, confirmation, biochemical, colorimetric, single concentration. shares compounds with Scp1 inh. recombinant SCP-1 catalytic domain, phosphate release, malachite green absorbance. inhibition, % at 20 µM. hit rate 61% among 2,500. AID 540281, 2011;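 active = inhibition of at least 30% at 20 µM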;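 also: plate controls were DMSO with enzyme for no effect and buffer wells lacking enzyme for full effect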
# Scp-1 MG ctr – colorimetric readout interference by compounds, confirmation, artefact control for Scp-1 inhibitor project, biochemical, single concentration; shares compounds with Scp1 inh; Colorimetric interference counterscreen, malachite green absorbance 630 nm; apparent inhibition (interference), % at 20 µM; 2,500 tested, under 10 active; AID 540313, 2011;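 active = inhibition of at least 30% at 20 µM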;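 also: compounds added after enzyme reaction finished so only phosphate colour detection is probed; plate controls were DMSO wells with completed Scp-1 reaction for no effect and substrate wells lacking enzyme for full effect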
# Scp-1 Tm shift – Scp-1 binding by thermal shift, confirmation, orthogonal assay for Scp-1 inhibitor project, biophysical, differential scanning fluorimetry; shares compounds with Scp1 inh; Recombinant SCP1, Sypro Orange thermal shift Tm; thermal shift relative to vanadate control, % at 40 µM; hit rate 25% among 1,500; AID 540329, 2011;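 active = substances whose mean melting-temperature shift, as a percentage of the reference inhibitor's shift, reaches about 5.3%, limit read from the data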;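 also: 0% = Tm of DMSO wells and 100% = Tm with sodium orthovanadate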
# DNMT1 inh conf – DNMT1 methyltransferase inhibitor retest, confirmation, biochemical, molecular beacon, fluorescence, single concentration; shares compounds with DNMT1 block; DNMT1 molecular beacon HinP1I cleavage; inhibition, % at 10 µM; hit rate 8% among 2,300; AID 602385, 2012;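 active = average inhibition of at least 30% in the single-concentration confirmation test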
# Beacon interf – beacon fluorescence artifact counter-screen; shares compounds with DNMT1 block; DNMT1 molecular beacon spectral interference counterscreen, fluorescence 485/520; activation (fluorescence interference), % at 10 µM; hit rate 1% among 2,300;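 active = activation of at least 30% at 10 µM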;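 also: DNMT1 catalytic domain with a HinP1I cleavage step and a FAM/dabcyl DNA beacon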
# STEP conf – STEP phosphatase inhibitor hit confirmation, biochemical, fluorescence intensity, single concentration. shares compounds with STEP inh. recombinant STEP, OMFP fluorogenic substrate. inhibition, % at 20 µM. hit rate 32% among 520. AID 623866, 2012; call rule not given here;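 also: 0% = enzyme with substrate plus DMSO and 100% = substrate without enzyme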
# CSN5 deneddyl – Csn5 deneddylation inhibitors, confirmation, biochemical, fluorescence polarization, single concentration, SCF-Nedd8OG substrate; hit rate 62% among 540; AID 720654, 2013; Csn5 deneddylation of SCF-Nedd8OG, 90 min; shares compounds with CSN inh; inhibition, % at 16.6 µM;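 also: 0% = DMSO with enzyme and 100% = no enzyme wells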
# MMP2 cntr CSN – MMP-2 protease inhibition counter-screen, confirmation, counter-screen for CSN deneddylation inhibitor project, biochemical, fluorescence, single concentration. shares compounds with CSN inh. recombinant MMP-2, FRET substrate fluorescence, 60 min. inhibition, % at 16.6 µM. hit rate 33% among 540;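 active = corrected plate-normalized z-score of 5 or more, or -5 or less, or inhibition of 15% or more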;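 also: plate controls were DMSO wells with enzyme for no effect and buffer wells lacking MMP-2 for full effect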
# Thrombin counter – thrombin (bovine) inhibition, counter-screen for CSN hits. shares compounds with CSN inh. bovine thrombin cleavage of Ub4-pepOG, fluorescence polarization. inhibition, % at 16.6 µM. hit rate 49% among 540. AID 720656;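 active = inhibition at or above a set limit, with a fluorescence interference ratio between 0.5 and a set maximum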
# Starred values were filed as active, the others as inactive; . = no result shown. Most compounds without a hit are left out; they make up all but 2% or so of the library. Rule as the data show it, unless noted: active = inhibition above about 50%; inactive = the rest.
SMILES,CSN inh,DNMT1 block,Scp1 inh,STEP inh,SUMO1-SIM PPI,LMPTP block,Scp1 confirm,Scp-1 MG ctr,Scp-1 Tm shift,DNMT1 inh conf,Beacon interf,CSN5 deneddyl,MMP2 cntr CSN,Thrombin counter,others
CC(=O)NC1=NC(=O)/C(=C/c2cc(C)n(-c3cccc(C(=O)O)c3)c2C)S1,61*,93*,72*,34,23,16,53*,-21,5.3*,.,.,-34,16*,53*,
Cc1ccc2nc(/C(C#N)=C/c3ccc(-c4ccccc4C(=O)O)o3)[nH]c2c1,76*,21,54*,4,0,5,47*,-13,7.3*,.,.,63*,-32*,68,
COc1ccc(S(=O)(=O)N2CCCC2)cc1OC,3,1,0,1,0,0,.,.,.,.,.,.,.,.,
Cc1nnn(-c2nonc2N)c1C(=O)N/N=C/c1ccccc1O,44*,79*,51*,11,3,36,64*,-12,-4,12,-1,-17,23*,-9,
Cc1c(CCC(=O)O)c(=O)oc2c(C)c3occ(-c4ccc(Br)cc4)c3cc12,39*,12,67*,22,52*,90*,66*,-28,-6,.,.,26,30*,-5,
CN(C)c1ccc(C(=O)NCC(c2cccs2)N2CCOCC2)cc1 (stereo not drawn),-4,4,6,-1,1,1,.,.,.,.,.,.,.,.,
O=C1C2C(C(=O)N1/N=C/c1cc([N+](=O)[O-])c(O)cc1O)C1C=CC2C12CC2 (stereo not drawn),36*,83*,64*,12,12,17,64*,-3,5.9*,7,-1,71,17*,10,
Cc1cc2c(SCC(=O)Nc3cccc(O)c3)ncnc2s1,36*,70*,70*,10,22,32,59*,-15,13*,.,.,85*,13,1,
COc1ccc(Cc2c(-c3ccccc3)nc3ccc(Cl)cn23)c(C)c1,12,-9,.,3,2,-1,.,.,.,.,.,.,.,.,
O=[N+]([O-])c1ccccc1CNC1CCCc2ccccc21 (stereo not drawn),2,2,4,-2,-10,0,.,.,.,.,.,.,.,.,
COc1ccc(CCNC(=O)c2ccc(Br)o2)cc1Br,-5,.,.,.,2,0,.,.,.,.,.,.,.,.,
Cc1ccc(NC(=O)CN(C)C(=O)c2cc(-c3ccco3)nc3ccccc23)cc1,51*,75*,76*,4,12,25,68*,-13,6.2*,11,5,.,10,-6,
COc1ccc(C(=O)N2CCCC(c3cc(C(=O)NCc4cccnc4)no3)C2)cc1 (stereo not drawn),-1,5,.,-4,-2,-1,.,.,.,.,.,.,.,.,
Cc1cc(C(=O)O)ccc1-c1ccc(/C=C2\NC(=O)N(Cc3ccc(F)cc3)C2=O)o1,36*,64*,73*,9,29,9,65*,-6,9.4*,20,0,.,17*,16*,
CC(C)CCNC(=O)C(c1ccc(O)cc1)N(Cc1ccco1)C(=O)CCC(=O)Nc1nccs1 (stereo not drawn),0,-5,-5,-1,0,-2,.,.,.,.,.,.,.,.,
O=C(N/N=C\C=C\c1ccco1)c1cc(-c2ccc3ccccc3c2)n[nH]1,43*,68*,70*,4,16,15,42*,-14,13*,5,30,96*,11,-9,
O=C(Cc1cccs1)Nc1nnc(CCc2ccccc2)s1,3,2,0,-1,-3,1,.,.,.,.,.,.,.,.,
c1ccc(OC2CCCCC2N2CCOCC2)cc1 (stereo not drawn),-6,2,.,1,4,1,.,.,.,.,.,.,.,.,
Cc1ccc(S(=O)(=O)Cc2ccc(C(=O)O)o2)cc1,35*,89*,86*,55*,10,8,50*,-21,7.9*,11,1,64*,22*,6,STEP conf=50*
CN1CCCC1CCNc1ccc2c(=O)c3ccccc3oc2c1 (stereo not drawn),-3,17,4,6,-2,3,.,.,.,.,.,.,.,.,

# Screening data deposited in PubChem by Sanford-Burnham Center for Chemical Genomics.
